# Assay results from PMC11382121 (Molecular Metabolism, 2024).
# Columns and labels:
# [1] = Pharmacokinetics in Göttingen minipigs; assay type: in vivo; details: female, minipig, plasma, sc, 3 nmol/kg
# Procedure, shortened: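 Two female Göttingen minipigs (30–35 kg) per test compound, each given a single SC dose of 3 nmol/kg (0.04 mL/kg) in the inguinal fold or behind the ear. Up to 10 blood samples were drawn via an ear-vein central venous catheter to 129 h into chilled EDTA tubes. Plasma (2000 RCF, 15 min, 4 °C) was frozen and assayed by LC-MS/MS. Half-life came from a one-phase exponential decay fit.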
# humans = details: exposure levels capable of fully blocking the GIPR; cited from earlier work
# [2] = system: HFD-induced obese cynomolgus monkeys; assay: Efficacy study in obese non-human primates; assay type: in vivo, M. fascicularis; details: 42-day daily SC treatment
structure (smiles),measurement,setting,value
CC[C@H](C)[C@H](NC(=O)[C@H](CC(C)C)NC(=O)[C@H](Cc1c[nH]c2ccccc12)NC(=O)[C@H](CCC(N)=O)NC(=O)[C@@H](NC(=O)[C@H](Cc1ccccc1)NC(=O)[C@H](C)NC(=O)[C@H](CCCCNC(=O)COCCOCCNC(=O)COCCOCCNC(=O)CC[C@H](NC(=O)CCCCCCCCCCCCCCCCCCC(=O)O)C(=O)O)NC(=O)[C@H](CCC(N)=O)NC(=O)[C@H](C)NC(=O)[C@@H](NC(=O)[C@H](CCCCN)NC(=O)[C@H](CC(=O)O)NC(=O)[C@H](CC(C)C)NC(=O)C(C)(C)NC(=O)[C@@H](NC(=O)[C@H](CO)NC(=O)[C@H](Cc1ccc(O)cc1)NC(=O)[C@H](CC(=O)O)NC(=O)[C@H](CO)NC(=O)[C@@H](NC(=O)[C@H](Cc1ccccc1)NC(=O)[C@@H](NC(=O)CNC(=O)[C@H](CCC(=O)O)NC(=O)C(C)(C)NC(=O)[C@@H](N)Cc1ccc(O)cc1)[C@@H](C)O)[C@@H](C)O)[C@@H](C)CC)[C@@H](C)CC)C(C)C)C(=O)N[C@@H](C)C(=O)NCC(=O)NCC(=O)N1CCC[C@H]1C(=O)N[C@@H](CO)C(=O)N[C@@H](CO)C(=O)NCC(=O)N[C@@H](C)C(=O)N1CCC[C@H]1C(=O)N1CCC[C@H]1C(=O)N1CCC[C@H]1C(=O)N[C@@H](CO)C(N)=O [Tirzepatide],AUC(0-inf),[1],4.12 µM·h
same,half-life,[1],83 h
CC[C@H](C)[C@H](NC(=O)[C@H](CO)NC(=O)[C@H](Cc1ccc(O)cc1)NC(=O)[C@H](CC(=O)O)NC(=O)[C@H](CO)NC(=O)[C@@H](NC(=O)[C@H](Cc1ccccc1)NC(=O)[C@@H](NC(=O)CNC(=O)[C@@H](N)CCC(=O)O)[C@@H](C)O)[C@@H](C)CC)C(=O)N[C@@H](C)C(=O)N[C@@H](CCSC)C(=O)N[C@@H](CC(=O)O)C(=O)N[C@@H](CCCCN)C(=O)N[C@H](C(=O)N[C@@H](Cc1c[nH]cn1)C(=O)N[C@@H](CCC(N)=O)C(=O)N[C@@H](CCC(N)=O)C(=O)N[C@@H](CC(=O)O)C(=O)N[C@@H](Cc1ccccc1)C(=O)N[C@H](C(=O)N[C@@H](CC(N)=O)C(=O)N[C@@H](Cc1c[nH]c2ccccc12)C(=O)N[C@@H](CC(C)C)C(=O)N[C@@H](CC(C)C)C(=O)N[C@@H](C)C(=O)N[C@@H](CCC(N)=O)C(=O)N[C@@H](CCCCN)C(N)=O)C(C)C)[C@@H](C)CC [GIP(3–30)NH2],"nausea, comfort or other side effects",humans,"no alterations in nausea, comfort, or any other side effects"
CCCCCCCCCCCCCCCC(=O)N[C@@H](CCC(=O)NCCCC[C@H](NC(=O)[C@H](C)NC(=O)[C@H](C)NC(=O)[C@H](CCC(N)=O)NC(=O)CNC(=O)[C@H](CCC(=O)O)NC(=O)[C@H](CC(C)C)NC(=O)[C@H](Cc1ccc(O)cc1)NC(=O)[C@H](CO)NC(=O)[C@H](CO)NC(=O)[C@@H](NC(=O)[C@H](CC(=O)O)NC(=O)[C@H](CO)NC(=O)[C@@H](NC(=O)[C@H](Cc1ccccc1)NC(=O)[C@@H](NC(=O)CNC(=O)[C@H](CCC(=O)O)NC(=O)[C@H](C)NC(=O)[C@@H](N)Cc1cnc[nH]1)[C@@H](C)O)[C@@H](C)O)C(C)C)C(=O)N[C@@H](CCC(=O)O)C(=O)N[C@@H](Cc1ccccc1)C(=O)N[C@H](C(=O)N[C@@H](C)C(=O)N[C@@H](Cc1c[nH]c2ccccc12)C(=O)N[C@@H](CC(C)C)C(=O)N[C@H](C(=O)N[C@@H](CCCNC(=N)N)C(=O)NCC(=O)N[C@@H](CCCNC(=N)N)C(=O)NCC(=O)O)C(C)C)[C@@H](C)CC)C(=O)O [Liraglutide],tolerability / side effects,[2],one NHP in the liraglutide monotreatment group that stopped eating and drinking
